# SIAE inh: human SIAE inhibitors, primary screen, biochemical, fluorescence polarization, FP-Rh probe, 1536-well HTS | SIAE FP-Rh probe binding | Sialate O-acetylesterase (Homo sapiens), Q9HAT2 | 370,000 compounds, 0.69% hits | inhibition, % at 9.66 µM;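 active = inhibition above a cutoff: mean of compounds within the control limits plus 3 SD of those, cut at about 17% in these data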;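 also: 0% = plate median of compound wells and 100% = probe without SIAE protein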
# mABHD4 FP: ABHD4 inhibitors, primary screen, biochemical, fluorescence polarization, mouse; purified mABHD4, FP-Rh probe fluorescence polarization; inhibition, % at 8.92 µM; 370,000 compounds, 0.54% hits; AID 720543, 2013;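 active = inhibition exceeding the mean over every tested compound plus 3 SD, cut at about 30% in these data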;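 also: 0% = plate median of compound wells and 100% = S159A mutant with DMSO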
#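 Material: mouse ABHD4 enzyme, wild type; Benchmarks: S159A mutant high control, sample median low control; Buffer or medium: HEPES pH 7.0, NaCl, Pluronic buffer; Signal: fluorescence polarization; Read-out: percent inhibition of probe binding, normalized to plate controls; Timing: pre-incubation 45 min, probe exposure 60 min, at 25 °C; Dosing: 8.92 µM, single dose.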
# TDP2 absorb: human TDP2 enzyme inhibitors, primary screen, biochemical, epi absorbance, recombinant enzyme; Tyrosyl-DNA phosphodiesterase 2 (Homo sapiens), O95551; T5PNP hydrolysis, p-nitrophenol absorbance 415 nm; inhibition, % at 12.8 µM; 370,000 compounds, 0.34% hits; AID 720702, 2013;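 active = inhibition above the mean of all tested compounds plus 3 SD, set per campaign, cut at about 25% in these data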;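 also: 0% = DMSO with enzyme and 100% = buffer with substrate but no TDP2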
# Target sequence (O95551 whole entry, looked up): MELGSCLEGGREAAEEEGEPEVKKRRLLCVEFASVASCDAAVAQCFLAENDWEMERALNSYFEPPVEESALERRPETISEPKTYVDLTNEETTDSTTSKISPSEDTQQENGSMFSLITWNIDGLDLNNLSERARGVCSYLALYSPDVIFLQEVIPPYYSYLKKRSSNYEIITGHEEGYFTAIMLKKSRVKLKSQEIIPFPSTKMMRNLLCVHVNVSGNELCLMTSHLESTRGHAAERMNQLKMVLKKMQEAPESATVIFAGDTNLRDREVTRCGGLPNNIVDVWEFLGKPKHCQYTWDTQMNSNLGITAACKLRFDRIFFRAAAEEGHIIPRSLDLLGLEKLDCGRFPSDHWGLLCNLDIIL
#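 Assay system: recombinant human TDP2 / Reagent: T5PNP substrate at 5 mM, a TopII-DNA adduct mimic / Measured by: epi absorbance from released p-nitrophenol / Evaluation: % inhibition relative to enzyme-containing and enzyme-free wells / Control set: enzyme-free and DMSO wells / Replicates: each compound tested once, singlicate / Schedule: enzyme reaction with compound for 2 h at 37 °C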
# HTRA1 inh: HTRA1 serine protease inhibitors, primary screen, biochemical, fluorescence polarization, HTS; recombinant HTRA1, FP-rhodamine activity-based probe; inhibition, % at 5.96 µM; 340,000 compounds, 0.5% hits; in the data active = inhibition above about 36%;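 also: 0% = enzyme with DMSO and 100% = wells lacking enzyme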
# TCR-CD3 inh: inhibitors of human TCR-CD3 interaction, primary screen, biochemical, fluorescence, TAMRA-labeled TCR probe | T-cell receptor (TCR) | inhibition, % at 9.4 µM | 360,000 compounds, 0.37% hits | AID 651800, 2012; in the data active = inhibition above about 19%;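 also: recombinant mutant TCR 2C K166C tagged with TAMRA read by polarization; 0% = receptor in buffer alone and 100% = receptor with positive control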
# PAD4 inh: human PAD4 inhibitors, primary screen, biochemical, fluorescence polarization, 1536-well format | recombinant PAD4, RCA probe fluorescence polarization | inhibition, % at 6.36 µM | 330,000 compounds, 0.41% hits | Protein-arginine deiminase type-4 (Homo sapiens), Q9UM07;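 active = percent inhibition above a cutoff equal to the mean of all tested compounds plus 3 SD, cut at about 15% in these data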;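 also: 0% = PAD4 with RCA probe and DMSO and 100% = probe without PAD4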
# TDP2 confirm: human TDP2 enzyme inhibitors, retest, confirmation, biochemical, epi absorbance, recombinant enzyme | shares compounds with TDP2 absorb | absorbance read-out | inhibition, % at 12.8 µM | 1,100 compounds, 22% hits; in the data active = inhibition above about 25%;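 also: 0% = vehicle with enzyme and 100% = no enzyme buffer only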
# Numbers without * were called inactive; / = not tested or not shown. Sampled rows, rich in hits. Any-hit rate of the full collection: about 2%.
SMILES,SIAE inh,mABHD4 FP,TDP2 absorb,HTRA1 inh,TCR-CD3 inh,PAD4 inh,TDP2 confirm
O=C(N/N=C/c1c(F)cccc1Cl)C1CC1,-5,1,63*,0,0,2,-1
Cc1ccc(CN[C@@H]2CC[C@@]34CCCN3C(=O)CCC[C@H]4C2)cc1,-1,2,-8,/,/,/,/
CC[n+]1ccc(/C=C/c2ccc(N(C)C)cc2)c2ccccc21,-68,-139,6,-17,-31,/,/
COc1ccc(-c2nc(C)sc2CC(=O)O)cc1,-3,6,-14,2,-2,-3,/
CCOC(=O)C1=C(C)NC2(O)c3ccccc3C(=O)C12O (centres undefined),2,-1,47*,3,-6,-3,25*
Cc1[nH]n(-c2ccccc2)c(=O)c1/C=N/N1C(=O)c2ccc3c4c(ccc(c24)C1=O)CC3,5,1,28*,8,-6,-12,-9
CCN(CC)c1ccc2cc(-c3nc(-c4cc5ccccc5oc4=O)cs3)c(=O)oc2c1,0,15,32*,-18,4,/,5
COc1cc2c(c(OC)c1O)C(=O)CO2,7,4,25*,-4,-4,2,-4
O=C(c1ccco1)N1N=C(c2ccc3nccnc3c2)CC1c1ccccc1 (centres undefined),0,-5,11,-6,3,0,/
C#CCN(C[C@@H]1[C@@H](OC(=O)NC2CCCC2)[C@@H](OC(=O)NC2CCCC2)CN(C(=O)OC(C)C)N1C(=O)OC(C)C)S(=O)(=O)c1ccc(C)cc1,-18,-12,-24,-29,1,/,/
COc1cc(-c2c(C(=O)c3ccccc3)[nH]c(N)c2C(N)=O)ccc1O,3,-5,-10,/,/,/,/
O=Nc1c(O)ccc2cc(S(=O)(=O)O)ccc12,/,/,/,1,/,/,/
CCOC(=O)c1sc(NC(=S)NC(=O)c2ccco2)nc1C,-6,-2,4,-3,-5,0,/
Cc1[nH][nH]c(=O)c1C(c1c(C)[nH][nH]c1=O)c1cn(C)c2ccccc12,0,2,49*,7,-3,/,21
COc1ccccc1C1CC(c2cccs2)=NN1C(=O)CCC(=O)O (centres undefined),-5,-7,-23,-2,-5,-8,/
O=C(NCc1cccnc1)c1ccc2c(c1)N(Cc1ccccc1)CCS2,2,3,25*,4,1,-2,-3
COc1cc(Cc2nccc3cc(OC)c(OC)cc23)c(S(=O)(=O)O)cc1OC,7,-2,41*,-2,7,-13,4
CCC(C)[C@@H](C(=O)OC)N(Cc1cn(Cc2ccccc2)nn1)S(=O)(=O)c1ccccc1Br (some centres undefined),2,-4,3,/,/,/,/
COc1cc2ccnc(C=O)c2cc1OC,/,/,/,7,/,/,/
COC(=O)CCCn1cc(CN2CC=CS2(=O)=O)nn1,-1,7,0,/,/,/,/
Cc1ccc(N2C(=O)CCSC23C(=O)Nc2ccccc23)cc1 (centres undefined),2,5,-1,2,2,2,/
CCOC(=O)C(=O)C1=CN(Cc2ccccc2)C=C(C#N)C1,8,8,27*,8,5,-12,11
CCC(CO)Oc1cc(NC(=O)c2ccc(N)cc2)c2ncn(C(C)C)c2c1 (centres undefined),-1,7,37*,12,1,3,34*
COc1c(F)c(F)cc2c(=O)c(C(=O)O)cn(C3CC3)c12,-1,5,26*,5,-4,-5,1
O=[N+]([O-])c1ccc(S(=O)(=O)NCC2COc3ccccc3O2)cc1 (centres undefined),4,0,25*,3,2,3,-1
SMILES,SIAE inh,mABHD4 FP,TDP2 absorb,HTRA1 inh,TCR-CD3 inh,PAD4 inh,TDP2 confirm
CC(C)NC(=O)CCCN1C(=O)c2ccccc2Sc2ncccc21,-1,2,-4,-4,-3,3,/
O=C(Nc1ccc(S(=O)(=O)N2CCCCC2)cc1)C1CC(=O)N(c2ccc(Cl)cc2)C1 (centres undefined),-25,-1,25*,-37,4,-2,-6
O=C(CCC(=O)NC1CCCCC1)NCc1ccc(F)cc1,-1,9,48*,2,-1,1,-1
CC(C)(C)c1ccc(C(=O)Nc2cc(Cl)ccc2-c2nn[nH]n2)cc1,-124,-154,-1,/,/,/,/
C=CCn1c(O)c(N=Nc2ccccc2O)c2ccccc21,16,11,2,23,5,-3,/
Brc1csc2ncccc12,-3,9,12,1,-5,1,/
NC(=O)C1CCN(C2=C(Cl)C(=O)c3ccccc3C2=O)CC1,-4,7,50*,10,4,8,76*
NS(=O)(=O)c1ccc(CCNCC(=O)NCc2ccccc2Cl)cc1,0,12,27*,6,-1,14,1
Cc1onc(-c2c(Cl)cccc2Cl)c1CO/N=C(\C#N)c1c(Cl)cccc1Cl,-6,-11,-21,-9,3,6,/
CC(Nc1cccc2ccccc12)C(=O)N/N=C/c1ccc([N+](=O)[O-])cc1 (centres undefined),14,16,31*,9,-8,-1,0
O=C(Nc1c(-c2ccccc2)[nH][nH]c1=O)c1ccc(Br)cc1,3,7,33*,/,8,/,16
COc1ccccc1-n1ccnc(SCC(=O)NCc2ccccc2Cl)c1=O,-1,-1,29*,0,5,2,4
CCC(CC)C(=O)N(C)c1c(C)nc2c(OCC=C(C)C)cccn12,5,8,4,/,-3,/,/

# Compound activity deposited in PubChem by The Scripps Research Institute Molecular Screening Center.
